From ChEMBL document CHEMBL3813598, “Development of hydroxy-based sphingosine kinase inhibitors and anti-inflammation in dextran sodium sulfate induced colitis in mice” (Bioorg Med Chem, 2016)
pIC50, pKi: −log10 of the molar value. Activity calls are given as the source filed them. The rule behind the calls is not given here.

Legend:
Sphingosine kinase 2 [1] = target: T1, Sphingosine kinase 2 (Homo sapiens, UniProt Q9NRA0); test: Inhibition of GST-tagged full length human recombinant SPHK2 expressed in baculovirus using sphingosine as substrate preincubated for 10 mins measured after 1 hr by ADP-quest assay
T1 sequence (Q9NRA0 whole entry): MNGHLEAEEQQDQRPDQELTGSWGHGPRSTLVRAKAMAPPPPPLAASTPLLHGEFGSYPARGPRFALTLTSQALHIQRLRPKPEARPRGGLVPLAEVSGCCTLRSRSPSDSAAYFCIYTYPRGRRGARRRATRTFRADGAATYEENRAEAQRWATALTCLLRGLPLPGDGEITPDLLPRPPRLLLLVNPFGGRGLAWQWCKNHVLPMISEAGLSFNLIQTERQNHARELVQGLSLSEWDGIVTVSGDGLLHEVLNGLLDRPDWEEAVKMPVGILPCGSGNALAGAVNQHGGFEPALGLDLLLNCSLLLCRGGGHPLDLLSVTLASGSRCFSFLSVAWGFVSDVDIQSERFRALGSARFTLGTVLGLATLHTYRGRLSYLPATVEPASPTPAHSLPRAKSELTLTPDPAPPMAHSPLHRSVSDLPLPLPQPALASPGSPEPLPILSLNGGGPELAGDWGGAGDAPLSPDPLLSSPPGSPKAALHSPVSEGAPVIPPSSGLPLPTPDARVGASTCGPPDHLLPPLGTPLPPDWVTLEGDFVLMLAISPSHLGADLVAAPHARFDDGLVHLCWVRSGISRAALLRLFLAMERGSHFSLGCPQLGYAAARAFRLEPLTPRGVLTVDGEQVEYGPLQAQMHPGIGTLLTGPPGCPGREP
In short: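 Human recombinant SphK1 or SphK2 with sphingosine substrate and ATP, tested in 384-well format. Enzyme was preincubated with compound for 10 min, then the reaction ran at 28 °C for 1 h. ADP Quest reagents A and B were added for 30 min at room temperature. Fluorescence was read at Ex 530/Em 590 nm. Values are mean of n = 3 in triplicate.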

Sphingosine kinase 1 [2] = target: T2, Sphingosine kinase 1 (Homo sapiens, UniProt Q9NYA1); test: Inhibition of GST-tagged full length human recombinant SPHK1 expressed in baculovirus using sphingosine as substrate preincubated for 10 mins measured after 1 hr by ADP-quest assay
Sphingosine kinase 2 [3] = target: T1, Sphingosine kinase 2; test: Inhibition of His-tagged full length human recombinant SPHK2 expressed in baculovirus infected fall armyworm Sf9 cell expression system using sphingosine as substrate by ADP-quest assay
Sphingosine kinase 1 [4] = target: T2, Sphingosine kinase 1; test: Inhibition of His-tagged full length human recombinant SPHK1 expressed in baculovirus infected fall armyworm Sf9 cell expression system using sphingosine as substrate by ADP-quest assay
Mus musculus [5] = test: Antiinflammatory activity in DSS- induced C57BL/6 mouse colon colitis model assessed as cellular infiltration of mononuclear macrophages/neutrophils at 50 mg/kg, ig after 24 hrs by hematoxylin/eosin staining based assay; type: functional, organism-based
In short: (§1)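 Colitis induced in female C57BL/6 mice as 2.5% DSS in drinking water for 5 days, then 5 days of water. Dosing ip or 5-ASA ig until sacrifice at day 10. Colons fixed in 10% buffered formalin (pH 7.4) for at least 24 h. Sections scored for cellular infiltration, mucosal lesion and crypt damage to give a histologic score.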

Mus musculus [6] = test: Antiinflammatory activity in DSS- induced C57BL/6 mouse colitis model assessed as body weight at 50 mg/kg, ig after 10 days (reference value: 15.69 +/- 0.65 g); type: functional
In short: (§2)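 Female C57BL/6 mice, 6–8 weeks, randomized into five groups. Colitis induced by 2.5% w/v DSS in drinking water for 5 days, then 5 days of normal water. Test agent given ip at 5 or 10 mg/kg, or 5-ASA ig at 50 mg/kg, until study end. Controls were water plus vehicle and DSS plus vehicle. Body weight recorded daily; colon length taken at sacrifice on day 10. Mean ± SD, n = 10.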

Mus musculus [7] = test: Antiinflammatory activity in DSS- induced C57BL/6 mouse colitis model assessed as colon length at 50 mg/kg, ig after 10 days (reference value: 45.68 +/- 1.34 mm); type: functional; in short: as §2
Mus musculus [8] = test: Antiinflammatory activity in DSS- induced C57BL/6 mouse colitis model assessed as change in body weight at 50 mg/kg, ig after 7 days; type: functional, organism-based; in short: as §2
Mus musculus [9] = test: Antiinflammatory activity in DSS- induced C57BL/6 mouse colon colitis model assessed as inhibition of IL6 expression at 50 mg/kg, ig after 24 hrs by hematoxylin staining based assay; type: functional, organism-based
In short: (§3)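 Colons come from the same DSS model, fixed in 10% buffered formalin for at least 24 h. Paraffin sections were deparaffinized. Antigen was retrieved in 10 mM sodium citrate with 0.1% Tween 20 at 100 °C for 20 min. Primary antibody was applied in PBS with 5% BSA and 10% goat serum, then HRP polymer at room temperature for 30 min. Detection was DAB with hematoxylin counterstain. IL-6 and COX-2 positive labeling was counted automatically. Mean ± SD.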

Mus musculus [10] = test: Antiinflammatory activity in DSS- induced C57BL/6 mouse colon colitis model assessed as mucosal/submucosal lesion at 50 mg/kg, ig after 24 hrs by hematoxylin/eosin staining based assay; type: functional, organism-based; in short: as §1
Mus musculus [11] = test: Antiinflammatory activity in DSS- induced C57BL/6 mouse colon colitis model assessed as inhibition of COX2 expression at 50 mg/kg, ig after 24 hrs by hematoxylin staining based assay; type: functional, organism-based; in short: as §3
Mus musculus [12] = test: Antiinflammatory activity in DSS- induced C57BL/6 mouse colon colitis model assessed as degeneration/necrosis of crypt cells at 50 mg/kg, ig after 24 hrs by hematoxylin/eosin staining based assay; type: functional, organism-based; in short: as §1

T2 sequence (Q9NYA1 whole entry): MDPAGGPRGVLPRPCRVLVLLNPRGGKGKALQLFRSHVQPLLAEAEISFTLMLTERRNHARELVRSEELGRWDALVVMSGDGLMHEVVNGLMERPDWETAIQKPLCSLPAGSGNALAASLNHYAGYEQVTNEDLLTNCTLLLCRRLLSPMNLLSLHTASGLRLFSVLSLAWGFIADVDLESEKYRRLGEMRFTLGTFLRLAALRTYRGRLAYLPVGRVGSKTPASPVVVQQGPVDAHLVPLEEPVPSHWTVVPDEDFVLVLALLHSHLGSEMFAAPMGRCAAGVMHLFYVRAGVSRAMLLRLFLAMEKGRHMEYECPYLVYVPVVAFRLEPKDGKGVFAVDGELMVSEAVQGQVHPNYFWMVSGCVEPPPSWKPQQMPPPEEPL

Row | Structure (SMILES) | pIC50 (Sphingosine kinase 2 [1]) | pIC50 (Sphingosine kinase 1 [2]) | further results
1 | N#Cc1cccc(COc2ccc(/C=N/NC(=O)c3cc(O)c(O)c(O)c3)cc2)c1 | 4.65 | 4.34 | 
2 | O=C(N/N=C/c1cccc(OCc2ccccc2)c1)c1cc(O)c(O)c(O)c1 | 4.58 | 4.40 | 
3 | N#Cc1cccc(COc2cccc(/C=N/NC(=O)c3cc(O)c(O)c(O)c3)c2)c1 | < 4.00 | 4.07 | 
4 | O=C(N/N=C/c1cccc(OCc2cccc3ccccc23)c1)c1cc(O)c(O)c(O)c1 | 4.39 | 4.50 | 
5 | N#Cc1ccccc1COc1ccc(/C=N/NC(=O)c2cc(O)c(O)c(O)c2)cc1 | 4.35 | < 4.00 | 
6 | O=C(N/N=C/c1cccc(OCc2ccccc2C(F)(F)F)c1)c1ccc(O)cc1 | < 4.00 | < 4.00 | 
7 | Cc1cccc(COc2cccc(/C=N/NC(=O)c3cc(O)c(O)c(O)c3)c2)c1 | 4.10 | 4.28 | 
8 | O=C(N/N=C/c1ccc(OCc2ccc3ccccc3c2)cc1)c1cc(O)c(O)c(O)c1 | 4.52 | 4.69 | 
9 | O=C(N/N=C/c1cccc(OCc2cccc(F)c2)c1)c1cc(O)c(O)c(O)c1 | < 4.00 | < 4.00 | 
10 | COc1cccc(COc2cccc(/C=N/NC(=O)c3ccc(O)c(O)c3)c2)c1 | 5.34 | 5.30 | 
11 | Cc1ccccc1COc1cccc(/C=N/NC(=O)c2cc(O)c(O)c(O)c2)c1 | 4.09 | 4.20 | 
12 | O=C(N/N=C/c1cccc(OCc2ccccc2)c1)c1ccc2[nH]cnc2c1 | < 4.00 | < 4.00 | 
13 | O=C(N/N=C/c1cccc(OCc2ccccc2C(F)(F)F)c1)c1cccc(O)c1 | < 4.00 | < 4.00 | 
14 | O=C(N/N=C/c1cccc(OCc2ccc(F)cc2)c1)c1cc(O)c(O)c(O)c1 | < 4.00 | < 4.00 | 
15 | Cc1ccc(COc2ccc(/C=N/NC(=O)c3cc(O)c(O)c(O)c3)cc2)cc1 | 4.35 | 4.49 | 
16 | COc1ccccc1COc1ccc(/C=N/NC(=O)c2cc(O)c(O)c(O)c2)cc1 | 4.57 | 4.73 | 
17 | N#Cc1ccc(COc2ccc(/C=N/NC(=O)c3cc(O)c(O)c(O)c3)cc2)cc1 | 4.75 | 4.56 | 
18 | Cc1ccc(COc2cccc(/C=N/NC(=O)c3cc(O)c(O)c(O)c3)c2)cc1 | 4.18 | 4.34 | 
19 | O=C(NCc1ccc(O)c(O)c1)C12CC3CC(C1)CC(c1ccc(Cl)cc1)(C3)C2 |  |  | pKi (Sphingosine kinase 2 [3]): 5.38; pKi (Sphingosine kinase 1 [4]): 5.49
20 | O=C(N/N=C/c1cccc(OCc2ccc(C(F)(F)F)cc2)c1)c1cc(O)c(O)c(O)c1 | 4.65 | 4.79 | 
21 | O=C(N/N=C/c1cccc(OCc2cccc(C(F)(F)F)c2)c1)c1cc(O)c(O)c(O)c1 | < 4.00 | < 4.00 | 
22 | O=C(N/N=C/c1ccc(OCc2ccccc2)cc1)c1cc(O)c(O)c(O)c1 | 4.55 | 4.66 | 
23 | COc1ccc(COc2cccc(/C=N/NC(=O)c3cc(O)c(O)c(O)c3)c2)cc1 | < 4.00 | < 4.00 | 
24 | O=C(N/N=C/c1ccc(OCc2ccc(C(F)(F)F)cc2)cc1)c1cc(O)c(O)c(O)c1 | 4.81 | 4.43 | 
25 | COc1cccc(COc2cccc(/C=N/NC(=O)c3cc(O)cc(O)c3)c2)c1 | < 4.00 | < 4.00 | 
26 | CCCCCCCCCCCCC/C=C/[C@@H](O)[C@H](CO)N(C)C [DIMETHYLSPINGOSINE] | 4.58 |  | 
27 | O=C(N/N=C/c1cccc(OCc2ccc(Cl)cc2)c1)c1cc(O)c(O)c(O)c1 | 4.21 | < 4.00 | 

Row | Structure (SMILES) | pIC50 (Sphingosine kinase 2 [1]) | pIC50 (Sphingosine kinase 1 [2]) | further results
28 | O=C(N/N=C/c1ccc(OCc2ccccc2C(F)(F)F)cc1)c1ccc(O)cc1 | < 4.00 | < 4.00 | 
29 | COc1ccc(COc2ccc(/C=N/NC(=O)c3cc(O)c(O)c(O)c3)cc2)cc1 | < 4.00 | < 4.00 | 
30 | COc1cccc(COc2cccc(/C=N/NC(=O)c3ccc(O)cc3)c2)c1 | < 4.00 | < 4.00 | 
31 | COc1cccc(COc2ccc(/C=N/NC(=O)c3ccc(O)cc3)cc2)c1 | < 4.00 | < 4.00 | 
32 | COc1cccc(COc2ccc(/C=N/NC(=O)c3ccc(O)c(O)c3)cc2)c1 | 4.99 | 4.60 | 
33 | COc1cccc(COc2ccc(/C=N/NC(=O)c3cccc(O)c3)cc2)c1 | < 4.00 | < 4.00 | 
34 | O=C(N/N=C/c1cccc(OCc2ccccc2F)c1)c1cc(O)c(O)c(O)c1 | 4.00 | < 4.00 | 
35 | O=C(N/N=C/c1cccc(OCc2ccccc2C(F)(F)F)c1)c1ccc(O)c(O)c1 | 4.86 | 4.81 | 
36 | Nc1ccc(O)c(C(=O)O)c1 [MESALAMINE] |  |  | Activity (Mus musculus [5]): Active; Activity (Mus musculus [6]): 18.32 g; Activity (Mus musculus [7]): 53.4 mm; Activity (Mus musculus [8]): inactive; inhibition (Mus musculus [9]): Active; Activity (Mus musculus [10]): Active; inhibition (Mus musculus [11]): Active; Activity (Mus musculus [12]): Active
37 | COc1cccc(COc2cccc(/C=N/NC(=O)c3cccc(O)c3)c2)c1 | < 4.00 | < 4.00 | 
38 | O=C(N/N=C/c1ccc(OCc2ccccc2C(F)(F)F)cc1)c1ccc(O)c(O)c1 | 4.94 | 4.78 | 
39 | O=C(N/N=C/c1ccc(OCc2ccccc2C(F)(F)F)cc1)c1cccc(O)c1 | < 4.00 | < 4.00 | 
40 | O=C(N/N=C/c1cccc(OCc2cccc(Cl)c2)c1)c1cc(O)c(O)c(O)c1 | 4.17 | < 4.00 | 
41 | O=C(N/N=C/c1cccc(OCc2ccccc2C(F)(F)F)c1)c1cc(O)c(O)c(O)c1 | 4.79 | 4.71 | 
42 | N#Cc1ccccc1COc1cccc(/C=N/NC(=O)c2cc(O)c(O)c(O)c2)c1 | 4.16 | 4.34 | 
43 | COc1cccc(COc2cccc(/C=N/NC(=O)c3cc(O)c(O)c(O)c3)c2)c1 | 5.06 | 5.07 | 
44 | N#Cc1ccc(COc2cccc(/C=N/NC(=O)c3cc(O)c(O)c(O)c3)c2)cc1 | 4.45 | 4.16 | 
45 | O=C(N/N=C/c1cccc(OCc2ccccc2Cl)c1)c1cc(O)c(O)c(O)c1 | 4.23 | 4.43 | 
46 | O=C(N/N=C/c1ccc(OCc2ccccc2C(F)(F)F)cc1)c1cc(O)cc(O)c1 | < 4.00 | < 4.00 | 
47 | CC(C)(C)c1ccc(COc2cccc(/C=N/NC(=O)c3cc(O)c(O)c(O)c3)c2)cc1 | 4.21 | 4.45 | 
48 | O=C(N/N=C/c1ccc(OCc2cccc(C(F)(F)F)c2)cc1)c1cc(O)c(O)c(O)c1 | 4.62 | 4.26 | 
49 | CC(C)(C)c1ccc(COc2ccc(/C=N/NC(=O)c3cc(O)c(O)c(O)c3)cc2)cc1 | 4.36 | 4.39 | 
50 | COc1ccccc1COc1cccc(/C=N/NC(=O)c2cc(O)c(O)c(O)c2)c1 | 4.71 | 4.69 | 
51 | COc1cccc(COc2ccc(/C=N/NC(=O)c3cc(O)cc(O)c3)cc2)c1 | < 4.00 | < 4.00 | 
52 | O=C(N/N=C/c1cccc(OCc2ccccc2C(F)(F)F)c1)c1cc(O)cc(O)c1 | < 4.00 | < 4.00 | 
53 | O=C(N/N=C/c1ccc(OCc2ccccc2C(F)(F)F)cc1)c1cc(O)c(O)c(O)c1 | 4.82 | 4.82 | 
